Two molecules from ChEMBL document CHEMBL3407428, “Synthesis, in vitro and in vivo antitumor activity of scopoletin-cinnamic acid hybrids” (Eur J Med Chem, 2015) can be followed below.

One may read the IC50 as the point on the concentration scale where inhibition reaches its midpoint.

One data set relates to MCF7. As to the kind of experiment: Cytotoxicity against human MCF7 cells assessed as growth inhibition at 10^-5 M after 72 hrs by MTT assay relative to control. As to conditions: MCF7, 72 h, read-out: GI. Type of data set: functional. For orientation: Formazan colour is commonly taken as a measure of viable cells.
The test system of data set [1] is MDA-MB-231. Description: Cytotoxicity against human MDA-MB-231 cells assessed as growth inhibition at 10^-5 M after 72 hrs by MTT assay relative to control. Type of data set: functional. As to conditions: MDA-MB-231, 72 h, read-out: GI.
Data set [2] deals with A549. As to the kind of experiment: Cytotoxicity against human A549 cells assessed as growth inhibition at 10^-5 M after 72 hrs by MTT assay relative to control. The format is functional. As to conditions: A549, 72 h, read-out: GI.
The nature of data set [3]: Cytotoxicity against human HCT116 cells assessed as growth inhibition at 10^-5 M after 72 hrs by MTT assay relative to control. The format is functional. Conditions: HCT-116, 72 h, read-out: GI.
In the next data set the test system is HeLa. As to the kind of experiment: Cytotoxicity against human HeLa cells assessed as growth inhibition at 10^-5 M after 72 hrs by MTT assay relative to control. Type of data set: functional. As to conditions: read-out: GI.
Data set [4] concerns A549. Description: Cytotoxicity against human A549 cells assessed as growth inhibition after 72 hrs by MTT assay. Conditions: A549, 72 h. The format is functional, cell-based. The method in brief:
(§1)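 MTT viability assay. Cells were seeded at 5000 per well, incubated overnight, then exposed to compound at a range of concentrations for 72 h. MTT was added from a 5 mg/mL stock for 4 h, and absorbance was read at 570 nm. IC50 (50% viability inhibition) was calculated by the logit method. Each concentration was run at least three times.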

The subject of data set [5] is MDA-MB-231. As to the kind of experiment: Cytotoxicity against human MDA-MB-231 cells assessed as growth inhibition after 72 hrs by MTT assay. The format is functional, cell-based. Conditions: MDA-MB-231, 72 h. The method in brief: as §1
Data set [6] in a line: Cytotoxicity against human HCT116 cells assessed as growth inhibition after 72 hrs by MTT assay. Type of data set: functional, cell-based. Conditions: HCT-116, 72 h. The method in brief: as §1
The subject of data set [7] is Lewis lung carcinoma cell line. As to the kind of experiment: Antitumor activity against mouse LLC cells allografted in C57BL/6 mouse assessed as tumor growth inhibition at 2.5 mg/kg, ip administered for 14 days measured on day 15 relative to control. Conditions: route intraperitoneal, read-out: TGI. The format is functional. A digest of the protocol: (§2)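 Female C57BL/6 mice (18–22 g) given 3 × 10^6 Lewis lung cancer cells subcutaneously in the right flank; dosing began 7 to 21 days after inoculation. Mice were randomized into groups of 10. Treatment was intraperitoneal daily for 14 days at 2.5, 5 or 10 mg/kg, with a saline control group. Tumors were excised and weighed when the mice were killed after 14 days.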

Data set [8] has as its system Mus musculus. Description: Toxicity in C57BL/6 mouse allografted with mouse LLC cells assessed as decrease in body weight at 2.5 mg/kg, ip administered for 14 days measured during compound dosing. Conditions: in vivo, 336 h. Type of data set: organism-based. More on the design: dose 2.5 mg/kg, route intraperitoneal. A digest of the protocol: (§3)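 LLC-bearing female C57BL/6 mice (18–22 g; 3 × 10^6 cells s.c., right flank) were randomized into groups of 10 and dosed i.p. daily for 14 days, with a saline control. Body weight was recorded every day from the first treatment.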

The subject of data set [9] is A549. Description: Cell cycle arrest in human A549 cells assessed as accumulation at S phase at 0.01 uM after 24 hrs by propidium iodide staining-based flow cytometric analysis relative to control. Type of data set: functional. The method in brief: (§4)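 A549 cells (3 × 10^5 per well) were seeded overnight, then treated at 0, 0.01, 0.1 or 1 µM for 24 h. Cells were harvested, washed in cold PBS and fixed in cold 70% ethanol for at least 24 h. They were then RNase A-treated and stained with propidium iodide (50 µg/mL) at room temperature. DNA content was analysed by FACSCalibur flow cytometry.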
On the technique in general: A flow cytometer gives signals particle by particle.

Data set [10] concerns A549. As to the kind of experiment: Cell cycle arrest in human A549 cells assessed as accumulation at S phase at 0.1 uM after 24 hrs by propidium iodide staining-based flow cytometric analysis relative to control. The format is functional. A digest of the protocol: as §4
Data set [11] deals with A549. As to the kind of experiment: Cell cycle arrest in human A549 cells assessed as accumulation at S phase at 1 uM after 24 hrs by propidium iodide staining-based flow cytometric analysis relative to control. The format is functional. The method in brief: as §4
For data set [12], the system named is A549. Description: Cell cycle arrest in human A549 cells assessed as accumulation at G0/G1 phase at 0.01 to 1 uM after 24 hrs by propidium iodide staining-based flow cytometric analysis. The format is functional. Conditions: in the assay text read “S phase” for “G0/G1 phase”. The method in brief: as §4
Data set [13] relates to A549. As to the kind of experiment: Cell cycle arrest in human A549 cells assessed as accumulation at G2/M phase at 0.01 to 1 uM after 24 hrs by propidium iodide staining-based flow cytometric analysis. Type of data set: functional. A digest of the protocol:
as §4

The subject of data set [14] is A549. Description: Induction of apoptosis in human A549 cells assessed as early apoptotic cells at 0.01 uM after 24 hrs by Annexin V and propidium iodide staining-based flow cytometric analysis (reference value: 8.2%). The format is functional.
Data set [15] has as its system A549. Description: Induction of apoptosis in human A549 cells assessed as late apoptotic cells at 0.01 uM after 24 hrs by Annexin V and propidium iodide staining-based flow cytometric analysis (reference value: 7.4%). The format is functional.
Data set [16] deals with A549. As to the kind of experiment: Induction of apoptosis in human A549 cells assessed as dead cells at 0.01 uM after 24 hrs by Annexin V and propidium iodide staining-based flow cytometric analysis (reference value: 1.4%). Type of data set: functional.
In data set [17] the test system is A549. As to the kind of experiment: Induction of apoptosis in human A549 cells assessed as viable cells at 0.01 uM after 24 hrs by Annexin V and propidium iodide staining-based flow cytometric analysis (reference value: 83%). Type of data set: functional. Conditions: A549, 24 h, read-out: Activity.
Data set [18] concerns A549. Description: Induction of apoptosis in human A549 cells assessed as early apoptotic cells at 0.1 uM after 24 hrs by Annexin V and propidium iodide staining-based flow cytometric analysis (reference value: 8.2%). The format is functional.
The subject of data set [19] is A549. Description: Induction of apoptosis in human A549 cells assessed as late apoptotic cells at 0.1 uM after 24 hrs by Annexin V and propidium iodide staining-based flow cytometric analysis (reference value: 7.4%). Type of data set: functional.
Data set [20] concerns A549. As to the kind of experiment: Induction of apoptosis in human A549 cells assessed as dead cells at 0.1 uM after 24 hrs by Annexin V and propidium iodide staining-based flow cytometric analysis (reference value: 1.4%). The format is functional.
Data set [21] deals with A549. Description: Induction of apoptosis in human A549 cells assessed as viable cells at 0.1 uM after 24 hrs by Annexin V and propidium iodide staining-based flow cytometric analysis (reference value: 83%). Type of data set: functional. As to conditions: A549, 24 h, read-out: Activity.
For data set [22], the system named is A549. Description: Induction of apoptosis in human A549 cells assessed as early apoptotic cells at 1 uM after 24 hrs by Annexin V and propidium iodide staining-based flow cytometric analysis (reference value: 8.2%). Type of data set: functional.
The test system of data set [23] is A549. As to the kind of experiment: Induction of apoptosis in human A549 cells assessed as late apoptotic cells at 1 uM after 24 hrs by Annexin V and propidium iodide staining-based flow cytometric analysis (reference value: 7.4%). The format is functional.
Data set [24] has as its system A549. Description: Induction of apoptosis in human A549 cells assessed as dead cells at 1 uM after 24 hrs by Annexin V and propidium iodide staining-based flow cytometric analysis (reference value: 1.4%). The format is functional.
The subject of data set [25] is A549. As to the kind of experiment: Induction of apoptosis in human A549 cells assessed as viable cells at 1 uM after 24 hrs by Annexin V and propidium iodide staining-based flow cytometric analysis (reference value: 83%). Type of data set: functional. Conditions: A549, 24 h, read-out: Activity.
Data set [26] deals with Lewis lung carcinoma cell line. Description: Antitumor activity against mouse LLC cells allografted in ip dosed C57BL/6 mouse assessed as tumor growth inhibition administered for 14 days measured on day 15. Type of data set: functional, organism-based. A digest of the protocol:
as §2

Data set [27] concerns Lewis lung carcinoma cell line. As to the kind of experiment: Antitumor activity against mouse LLC cells allografted in C57BL/6 mouse assessed as tumor growth inhibition at 5 mg/kg, ip administered for 14 days measured on day 15 relative to control. The format is functional. As to conditions: route intraperitoneal, read-out: TGI. The method in brief: as §2
Data set [28] has as its system Lewis lung carcinoma cell line. Description: Antitumor activity against mouse LLC cells allografted in C57BL/6 mouse assessed as tumor growth inhibition at 10 mg/kg, ip administered for 14 days measured on day 15 relative to control. Type of data set: functional. As to conditions: route intraperitoneal, read-out: TGI. The method in brief: as §2
Data set [29] concerns Mus musculus. As to the kind of experiment: Toxicity in C57BL/6 mouse allografted with mouse LLC cells assessed as change in body weight at 2.5 to 10 mg/kg, ip administered for 14 days measured during compound dosing. The format is organism-based. More on the design: dose 2.5-10 mg/kg, route intraperitoneal. Conditions: in vivo, 336 h. A digest of the protocol: as §3

Active and inactive are the calls of the source. No cut-off for these calls is given here.

Consider `COc1cccc2c1C(=O)c1c(O)c3c(c(O)c1C2=O)C[C@@](O)(C(=O)CO)C[C@@H]3O[C@H]1C[C@H](N)[C@H](O)[C@H](C)O1` [DOXORUBICIN], for which the inhibition of growth at 10 µM was 84.9% in the data set with MCF7; 89.3% with MDA-MB-231 [1]; 92% in the data set on A549 [2]; 79% in data set [3]; 82% in the data set on HeLa. Moreover, the IC50 is 1280 nM in the data set on A549 [4], 1550 nM in the data set on MDA-MB-231 [5] and 477 nM in data set [6]. Moreover, the inhibition in vivo at 2.5 mg/kg in data set [7] worked out at 52.5%. In addition, in the data set on Mus musculus [8], the Activity entry is recorded as “Toxic”.
For `COc1cc2cc(NC(=O)/C=C/c3ccc(Cl)cc3)c(=O)oc2cc1O`, the inhibition of growth at 10 µM was 70.1% in the data set on MCF7; 70.8% in the data set with MDA-MB-231 [1]; 87.9% in the data set with A549 [2]; 64.3% in data set [3]; 86.2% in the data set with HeLa. The IC50 with A549 [4] worked out at 249 nM; in the data set with MDA-MB-231 [5], 231 nM; in data set [6], 684 nM. In addition, the Activity in the data set on A549 [9] was 9.2%; with A549 [10] it was 19.6%; in the data set on A549 [11], 19.3%; in the data set with A549 [14], 5.7%; in the data set with A549 [15], 3.7%; in the data set with A549 [16], 4.3%. The Activity in the data set with A549 [18] stood at 8.3%; with A549 [19], 3.6%; in the data set on A549 [20], 2.4%; in the data set on A549 [22] it was 24.3%; with A549 [23], 7.3%; in the data set on A549 [24] it was 1.8%. Moreover, the Activity result in the data set with Mus musculus [29] is on record as “Non-toxic”. Besides, the outcome in the data set with A549 [12] was Active. Also, the result in the data set on A549 [13] was inactive. For the same molecule, the viability at 0.01 µM with A549 [17] amounted to 86.4%. Moreover, in the data set with A549 [21], the viability at 0.1 µM came out at 85.7%. The viability at 1 µM in the data set with A549 [25] amounted to 66.5%. Besides, the TGI result in data set [26] was “Dose-dependent effect”. Moreover, the inhibition in vivo at 2.5 mg/kg in [7] is 18.1%. Also, the inhibition in vivo at 5 mg/kg in [27] turned out to be 33.6%. Moreover, in data set [28], the inhibition in vivo at 10 mg/kg was 49.5%.
